Columns and labels:
Type in all cases: functional, cell-based
KB = test: Cytotoxicity against human KB cells after 48 hrs by sulforhodamine B assay
Procedure, shortened: (§1)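 Cells kept below passage 15 in recommended medium with 10% FBS, gentamycin and amphotericin B, 37 °C, 5% CO₂. Seeded at 1 × 10⁴ cells/well overnight, then given serial two-fold dilutions (100 to 1.6) for 48 h, with untreated controls. Fixed in ice-cold 50% TCA, stained with 0.4% SRB in 1% acetic acid, read at 540 nm. IC₅₀ from dose–response curves of % growth inhibition.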

C-33-A = test: Cytotoxicity against human C33A cells after 48 hrs by sulforhodamine B assay; procedure, shortened: as §1
MCF7 = test: Cytotoxicity against human MCF7 cells after 48 hrs by sulforhodamine B assay; procedure, shortened: as §1
A549 = test: Cytotoxicity against human A549 cells after 48 hrs by sulforhodamine B assay; procedure, shortened: as §1
NIH3T3 = test: Cytotoxicity against mouse NIH/3T3 cells after 48 hrs by sulforhodamine B assay; procedure, shortened: as §1
[1] = Homo sapiens, KB, 48 h, read-out: IC50
[2] = Homo sapiens, C-33-A, 48 h, read-out: IC50
[3] = Homo sapiens, MCF7, 48 h, read-out: IC50
[4] = Homo sapiens, A549, 48 h, read-out: IC50
[5] = Mus musculus, NIH3T3, 48 h, read-out: IC50

Structure (SMILES)	IC50 (KB; kb)	IC50 (C-33-A; c-33-a)	IC50 (MCF7; mcf7)	IC50 (A549; a549)	IC50 (NIH3T3; nih3t3)	IC50 (KB; [1])	IC50 (C-33-A; [2])	IC50 (MCF7; [3])	IC50 (A549; [4])	IC50 (NIH3T3; [5])
CCOC(=O)c1cc2cc(/C=C/C(=O)c3ccc(Cl)cc3)c3ccccc3c2oc1=O	Not Active	Not Active	Not Active	Not Active	Not Active					
CCC(C)c1cc(/C=C/C(=O)c2ccc(Cl)cc2)cc2cc(C(C)=O)c(=O)oc12 (configuration not stated)	Not Active	Not Active	Not Active	Not Active	Not Active					
COC(=O)c1cc2cc(/C=C/C(=O)c3ccc(Cl)cc3)c3ccccc3c2oc1=O	Not Active	Not Active	Not Active	Not Active	Not Active					
CCOC(=O)c1cc2cc(C=O)c3ccccc3c2oc1=O				Not Active	Not Active	124 µM	93.5 µM	155 µM		
CCOC(=O)c1cc2cc(/C=C/C(=O)c3ccc(Cl)cc3)cc(C(C)CC)c2oc1=O (configuration not stated)						14.3 µM	4.54 µM	11.1 µM	12.8 µM	38.4 µM
CC(=O)c1cc2cc(/C=C/C(=O)c3ccccc3)c3ccccc3c2oc1=O	Not Active	Not Active	Not Active	Not Active	Not Active					
CCOC(=O)c1cc2cc(C=O)cc(C(C)CC)c2oc1=O (configuration not stated)					Not Active	132 µM	64.3 µM			
CCOC(=O)c1cc2cc(/C=C/C(=O)c3ccccc3)c3ccccc3c2oc1=O	Not Active	Not Active	Not Active	Not Active	Not Active					
CCC(C)c1cc(C=O)cc2cc(C(C)=O)c(=O)oc12 (configuration not stated)				Not Active	Not Active	176 µM	70 µM	141 µM		
COC(=O)c1cc2cc(/C=C/C(=O)c3ccc(C)cc3)c3ccccc3c2oc1=O				Not Active	Not Active	70.4 µM	52 µM	118 µM		
CCOC(=O)c1cc2cc(/C=C/C(=O)c3ccc(C)cc3)c3ccccc3c2oc1=O	Not Active	Not Active	Not Active	Not Active	Not Active					
CC(=O)c1cc2cc(C=O)c3ccccc3c2oc1=O				Not Active	Not Active	109 µM	72.8 µM	147 µM		
COC(=O)c1cc2cc(C=O)c3ccccc3c2oc1=O						57.9 µM	30.1 µM	61.7 µM	75.7 µM	66 µM
CC(=O)c1cc2cc(/C=C/C(=O)c3ccc(C)cc3)c3ccccc3c2oc1=O	Not Active	Not Active	Not Active	Not Active	Not Active					
CCC(C)c1cc(C=O)cc2cc(C(=O)OC)c(=O)oc12 (configuration not stated)			Not Active	Not Active	Not Active	146 µM	88 µM			
CCOC(=O)c1cc2cc(/C=C/C(=O)c3ccc(C)cc3)cc(C(C)CC)c2oc1=O (configuration not stated)					Not Active	18 µM	3.59 µM	81.1 µM	32.8 µM	
CCC(C)c1cc(/C=C/C(=O)c2ccccc2)cc2cc(C(=O)OC)c(=O)oc12 (configuration not stated)					Not Active	13.4 µM	6.28 µM	11.4 µM	10.7 µM	
COC(=O)c1cc2cc(/C=C/C(=O)c3ccccc3)c3ccccc3c2oc1=O				Not Active	Not Active	90.8 µM	62.4 µM	103 µM		
CCC(C)c1cc(/C=C/C(=O)c2ccc(Cl)cc2)cc2cc(C(=O)OC)c(=O)oc12 (configuration not stated)						28.2 µM	5.9 µM	10.8 µM	16.7 µM	42.4 µM
CC(=O)c1cc2cc(/C=C/C(=O)c3ccc(Cl)cc3)c3ccccc3c2oc1=O	Not Active	Not Active	Not Active	Not Active	Not Active					
CCOC(=O)c1cc2cc(/C=C/C(=O)c3ccccc3)cc(C(C)CC)c2oc1=O (configuration not stated)					Not Active	10.5 µM	8.12 µM	88.1 µM	12.9 µM	
COc1cccc2c1C(=O)c1c(O)c3c(c(O)c1C2=O)C[C@@](O)(C(=O)CO)C[C@@H]3O[C@H]1C[C@H](N)[C@H](O)[C@H](C)O1 [DOXORUBICIN]						0.22 µM	0.82 µM	0.61 µM	0.52 µM	

— ChEMBL document CHEMBL1287785, “Synthesis and in vitro evaluation of novel coumarin-chalcone hybrids as potential anticancer agents” (Bioorg Med Chem Lett, 2010)
